Broadly, the inhibition is the share of the control response that was lost under treatment. In general, MIC refers to the least concentration at which growth counts as inhibited. The low end stands for inhibition by little substance, the high end for a need for much substance.

Each structure is given as a SMILES string. Values after ≈ are worked out from the molar mass of the structure shown.

From ChEMBL document CHEMBL1649083, “Discovery of novel inhibitors of the NorA multidrug transporter of Staphylococcus aureus” (2011) come the findings set out here.

Experiment [1] has as its target T1, Quinolone resistance protein NorA (Staphylococcus aureus) (UniProt P0A0J7).
T1 sequence (whole entry): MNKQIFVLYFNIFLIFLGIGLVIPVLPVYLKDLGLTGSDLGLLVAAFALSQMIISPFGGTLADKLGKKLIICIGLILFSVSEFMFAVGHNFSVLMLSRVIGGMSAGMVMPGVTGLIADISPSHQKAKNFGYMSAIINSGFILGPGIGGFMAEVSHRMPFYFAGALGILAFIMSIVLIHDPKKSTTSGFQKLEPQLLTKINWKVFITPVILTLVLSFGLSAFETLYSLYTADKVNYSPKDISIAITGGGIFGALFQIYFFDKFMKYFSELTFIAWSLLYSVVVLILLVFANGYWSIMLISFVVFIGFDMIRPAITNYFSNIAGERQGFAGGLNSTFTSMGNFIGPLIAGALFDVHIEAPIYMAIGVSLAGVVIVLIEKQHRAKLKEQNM
Nature of the experiment: Inhibition of NorA in Staphylococcus aureus 1199B assessed as reduction in ethidium bromide efflux at 50 uM by fluorimetry after 5 mins. Summed up:
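S. aureus SA-1199B (NorA overexpressing via promoter up-mutation; GrlA A116E), EtBr-loaded cells. EtBr loss measured fluorometrically over a 5 min time course, in duplicate, as mean total efflux. Percent reduction calculated versus efflux without compound. Test compound at 50 μM; increasing concentrations were also run for dose-response profiles.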

The test system of experiment [2] is Staphylococcus aureus. Nature of the experiment: Antibacterial activity against Staphylococcus aureus 1199B by microdilution technique. It counts as functional. Summed up: (§1)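 MICs run in duplicate by broth microdilution following CLSI guidelines. Ciprofloxacin MICs were also determined with scalar dilutions of freshly prepared test compound solutions in checkerboard combination format. Strain panel: SA-K1902 (norA-), SA-K2378 (norA++), SA-1199 (norA wild-type), SA-1199B (norA++, GrlA A116E) and ATCC 25923 wild-type control.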

Experiment [3] concerns Staphylococcus aureus. Nature of the experiment: Antibacterial activity against wild type Staphylococcus aureus ATCC 25923 by microdilution technique. It counts as functional. Summed up:
(§2)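 Intrinsic MIC of each test compound, run alone, by broth microdilution per CLSI guidelines, in duplicate.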
A general note: In broth dilution the organism is exposed to a series of concentrations in liquid medium.

Experiment [4] has as its system Staphylococcus aureus. Nature of the experiment: Antibacterial activity against NorA deficient Staphylococcus aureus K1902 by microdilution technique. It counts as functional. The procedure, abridged:
as §2

In experiment [5] the test system is Staphylococcus aureus. As to the kind of experiment: Antibacterial activity against Staphylococcus aureus K2378 overexpressing NorA by microdilution technique. It counts as functional. Summed up:
as §2

Experiment [6] has as its system Staphylococcus aureus. As to the kind of experiment: Antibacterial activity against Staphylococcus aureus 1199B overexpressing wild type NorA and GrlA A116E mutant by microdilution technique. It counts as functional. The procedure, abridged: as §2
In experiment [7] the test system is Staphylococcus aureus. Nature of the experiment: Potentiation of ciprofloxacin MIC against NorA deficient Staphylococcus aureus K1902 by microdilution technique. It counts as functional. Summed up:
as §1

Experiment [8] has as its target T1, Quinolone resistance protein NorA (Staphylococcus aureus). As to the kind of experiment: Inhibition of NorA in Staphylococcus aureus 1199 assessed as reduction in ciprofloxacin MIC by microdilution technique. Summed up: (§3)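 Checkerboard combination: fresh scalar dilutions of test compound crossed with ciprofloxacin dilutions. Ciprofloxacin MIC determined by broth microdilution per CLSI guidelines, in duplicate. The result is the fold reduction in ciprofloxacin MIC relative to ciprofloxacin alone, read at the stated test-compound concentration. Reserpine served as reference inhibitor.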

For experiment [9], the system named is Staphylococcus aureus. Nature of the experiment: Potentiation of ciprofloxacin MIC against wild type Staphylococcus aureus ATCC 25923 by microdilution technique. It counts as functional. The procedure, abridged: as §1
Experiment [10] has as its target T1, Quinolone resistance protein NorA (Staphylococcus aureus). As to the kind of experiment: Inhibition of NorA in Staphylococcus aureus K2378 assessed as reduction in ciprofloxacin MIC at 1.56 ug/ml by microdilution technique. Summed up: as §3
The target is the same in experiment [11]. Nature of the experiment: Inhibition of NorA in Staphylococcus aureus 1199B expressing GrlA A116E mutant assessed as reduction in ciprofloxacin MIC at 1.56 ug/ml by microdilution technique. Summed up:
as §3

Experiment [12] has as its system Staphylococcus aureus. As to the kind of experiment: Antibacterial activity against Staphylococcus aureus 1199 expressing wild type NorA by microdilution technique.
The test system of experiment [13] is Staphylococcus aureus. As to the kind of experiment: Potentiation of ciprofloxacin MIC against wild type Staphylococcus aureus ATCC 25923 at 3.13 ug/ml by microdilution technique. It counts as functional. The procedure, abridged: (§4)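 Ciprofloxacin MICs were measured in duplicate by broth microdilution following CLSI guidelines, alone and in checkerboard combination with scalar dilutions of freshly prepared test compound. Potentiation was scored as the reduction in ciprofloxacin MIC. Strains: SA-1199B (NorA overexpressed via promoter up-mutation, plus GrlA A116E) and ATCC 25923 (wild-type control).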

For experiment [14], the target named is T1, Quinolone resistance protein NorA (Staphylococcus aureus). Nature of the experiment: Inhibition of NorA in Staphylococcus aureus 1199 assessed as reduction in ciprofloxacin MIC at 0.78 ug/ml by microdilution technique. The procedure, abridged:
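Checkerboard combination of ciprofloxacin with freshly prepared test compound in S. aureus SA-1199 (norA wild-type). Ciprofloxacin MIC determined in duplicate by CLSI microdilution in the presence of fixed compound concentrations.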

Experiment [15] has the same target. Nature of the experiment: Inhibition of NorA in Staphylococcus aureus K2378 assessed as reduction in ciprofloxacin MIC at 3.13 ug/ml by microdilution technique. The procedure, abridged:
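CLSI broth microdilution checkerboard combining ciprofloxacin with scalar dilutions of freshly prepared test compound, in duplicate, against S. aureus SA-K2378 (NorA-overexpressing; SA-K1902 norA-negative as paired strain). Value is the ciprofloxacin MIC reduction with test compound present at the stated fixed concentration.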

Experiment [16] has the same target. As to the kind of experiment: Inhibition of NorA in Staphylococcus aureus K2378 assessed as reduction in ciprofloxacin MIC at 12.5 ug/ml by microdilution technique. The procedure, abridged: as §3
The target is the same in experiment [17]. As to the kind of experiment: Inhibition of NorA in Staphylococcus aureus 1199B expressing GrlA A116E mutant assessed as reduction in ciprofloxacin MIC at 12.5 ug/ml by microdilution technique. Summed up: as §3
Experiment [18] has the same target. Nature of the experiment: Inhibition of NorA in Staphylococcus aureus 1199B expressing GrlA A116E mutant assessed as reduction in ciprofloxacin MIC at 25 ug/ml by microdilution technique. Summed up:
as §4

Regarding `CC[C@H]1CCc2nc(SCc3ccc(C(=O)O)cc3)c(C#N)c(C(F)(F)F)c2C1`, in experiment [1], the inhibition turned out to be 71.7%. Besides, the MIC against Staphylococcus aureus [2] amounted to 15 µM (≈ 6.31 µg/mL); in the experiment with Staphylococcus aureus [3], 6.25 µg/mL (≈ 14.9 µM); in the experiment on Staphylococcus aureus [4], 6.25 µg/mL (≈ 14.9 µM); against Staphylococcus aureus [5], 6.25 µg/mL (≈ 14.9 µM); in the experiment with Staphylococcus aureus [6], 6.25 µg/mL (≈ 14.9 µM); in the experiment on Staphylococcus aureus [12] it was 12.5 µg/mL (≈ 29.7 µM). The “fold change (FC)” value turned out to be 2 in the experiment on Staphylococcus aureus [7]; 2 in experiment [8]; 2 with Staphylococcus aureus [9]; 16 in experiment [10]; 2 in experiment [11].
On to `OC(CNCc1cccc(OCc2ccccc2)c1)c1ccccc1` (configuration not stated), for which, in experiment [1], the inhibition came out at 88.4%. In experiment [8], the fold change (FC) was 4.
Take `Cc1ccc(S(=O)(=O)Nc2ccc3[nH]c(-c4cccn4C)nc3c2)cc1`: the inhibition in experiment [1] amounted to 88.2%. For the same compound, the MIC in the experiment on Staphylococcus aureus [2] is above 273 µM; against Staphylococcus aureus [3] it was above 100 µg/mL; with Staphylococcus aureus [4], above 100 µg/mL; in the experiment with Staphylococcus aureus [5] it was above 100 µg/mL; in the experiment on Staphylococcus aureus [6], above 100 µg/mL; against Staphylococcus aureus [12] it was above 100 µg/mL. The “fold change (FC)” value (with Staphylococcus aureus [13]; in [14]) was 8 each time.
As to `CC[C@H](C)N1C(=O)S/C(=C/c2ccc(-c3cc(C(=O)O)ccc3Cl)o2)C1=O`, in [1], the inhibition turned out to be 81%. The MIC amounted to 123 µM (≈ 49.9 µg/mL) against Staphylococcus aureus [2]; 50 µg/mL (≈ 123 µM) in the experiment on Staphylococcus aureus [3]; 50 µg/mL (≈ 123 µM) against Staphylococcus aureus [4]; 50 µg/mL (≈ 123 µM) with Staphylococcus aureus [5]; 50 µg/mL (≈ 123 µM) in the experiment with Staphylococcus aureus [6]; 25 µg/mL (≈ 61.6 µM) against Staphylococcus aureus [12]. The “fold change (FC)” value is 2 in the experiment on Staphylococcus aureus [7]; 2 in experiment [8]; 2 with Staphylococcus aureus [9]; 32 in [15]; 32 in experiment [16]; 8 in [17].
As to `C[C@@H](NCc1cccc(OCc2ccccc2)c1)[C@@H](O)c1ccccc1`, the inhibition in [1] was found to be 86.6%. The MIC in the experiment with Staphylococcus aureus [2] was above 288 µM; against Staphylococcus aureus [3], 100 µg/mL (≈ 288 µM); in the experiment on Staphylococcus aureus [4] it was 100 µg/mL (≈ 288 µM); in the experiment on Staphylococcus aureus [5], 50 µg/mL (≈ 144 µM); with Staphylococcus aureus [6] it was above 100 µg/mL; in the experiment on Staphylococcus aureus [12], 100 µg/mL (≈ 288 µM). In addition, the “fold change (FC)” value in the experiment on Staphylococcus aureus [7] amounted to 2; in experiment [8], 2; in the experiment with Staphylococcus aureus [9] it was 2; in experiment [15] it was 4; in experiment [18], 16; in experiment [16], 16. Further, the fold change (FC) in [17] worked out at 4.
As to `CCCOc1ccc(-c2cc(=O)c3ccccc3n2C)cc1`, the inhibition in [1] turned out to be 3.9%.
Consider `CCCOc1ccc(-c2cc(=O)c3ccccc3n2CCN2CCCCC2)cc1`, for which the inhibition in experiment [1] was determined as 75.1%.
Same read-out and setting: the result for `Cc1ccc(N2CCN(C3=Nc4cc(Cl)ccc4Oc4ccccc43)CC2)cc1` reads 35.1%; that for `CCCOc1ccc(-c2cc(=O)c3ccccc3s2)cc1`, 6.3%.
On to `CSc1ccc2c(c1)N(CCC1CCCCN1C)c1ccccc1S2` (configuration not stated), for which the inhibition in [1] is above 88%.
In the case of `Cn1cccc1-c1nc2cc(NC(=O)c3ccccc3)ccc2[nH]1`, the inhibition in experiment [1] amounted to 94.3%. Also, the fold change (FC) in experiment [8] turned out to be 4.
For `N#Cc1c(-c2ccc(F)cc2)cc(-c2ccccc2)nc1SCC(=O)N1CCC[C@@H]1C(=O)O`, the inhibition in experiment [1] came out at 36.3%.
On the same count and under the same terms, the result for `NS(=O)(=O)c1ccc(NC2=NC(=O)C(CC(=O)O)S2)cc1` (configuration not stated) reads 0%.
Same read-out and setting: then `Cc1ccc(-n2c(SCc3ccc(C(=O)O)cc3)nnc2-c2ccc(Cl)cc2)cc1`, with 1.3%; and `CCOC(=O)c1cn(C2CC2)c2cc(N3CCC4=C(C3)C(=O)CCS4)c(N)cc2c1=O`, with 35.7%.
Same read-out and setting: the result for `O=C(CSc1nnc(CNc2ccc(F)cc2)o1)N1c2ccccc2Sc2ccccc21` reads 11.5%.
